From PubChem
The list is not random: actives were taken first. Their share in the collection is about 2.1%.
DENV2 CPE rescue: protects cells from dengue virus 2 cytopathic effect; DENV2-infected cells, cytopathic effect rescue, plate reader; CPE inhibition, % at 9.99 µM; actives 1.7% (n = 350,000); in the data active = CPE inhibition above about 20%, passing the limit was not always enough; inconclusive = no clear call, values can overlap the other calls; tested in BHK-21 cells
C2C12 statin: protects C2C12 myotubes from simvastatin toxicity; ATP luminescence, 48 h; scaled: DMSO 0, geranylgeraniol control 100; rescue of ATP level, % at 7.49 µM; actives 0.78% (n = 330,000); AID 602340;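 active = mean ATP rescue above about 67%, or every replicate alone reaching that limit, limit read from the data, passing the limit was not always enough; inconclusive = no clear call, values can overlap the other calls; inactive = mean under the limit and some replicate under it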;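 note: myotubes were challenged with 10 µM simvastatin during compound exposure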
XiGFP reactiv: reactivates the inactive X chromosome in mouse fibroblasts; activation, % at 7.58 µM; actives 0.055% (n = 360,000); XiGFP mouse fibroblasts, % GFP-positive cells imaging, 3 d; cells co-treated with 5-aza-dC sensitizer; scaled so ellipticine positive control = 100%;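 active = mean normalized replicate activation at least 10% and every replicate at or above 10%; inconclusive = only one of the two criteria met; inactive = mean below 10% and not all replicates reach 10%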
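Assay system – SV40-immortalized XiGFP fibroblast cells, line 68-5-11 · Buffer or medium – DMEM supplemented with 5-aza-dC as sensitizing agent · Dosing – one concentration, pinned · Benchmarks – positive control ellipticine, 6 µM final · Times – 3 days compound exposure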
Cneo AK release: causes C. neoformans cell lysis; lysis activity, % at 15 µM; adenylate kinase release luminescence, 4 h; normalised: neutral wells 0, clomiphene wells 100; actives 0.2% (n = 360,000); AID 651654;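 active = mean lysis activity across replicates of at least 80%, whatever share of replicates individually reach that level; inactive = mean lysis activity below 80%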
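read-out = cell lysis signal | test system = log-phase Cryptococcus neoformans yeast cells | input = cells at 5 × 10^6 per mL | medium = fresh YPD growth medium | signal = luminescent adenylate kinase detection reagent | timing = 4 h at 37 °C static, read 1 h later | dosing = single dose | controls = Clomiphene as positive lysis control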
A number is an active result; i = inactive; ? = inconclusive; nt = no result shown; ! = not confirmed by another sample.

SMILES	DENV2 CPE rescue	C2C12 statin	XiGFP reactiv	Cneo AK release
C[C@H](CO)N1C[C@H](C)[C@H](CN(C)CC2CCOCC2)Oc2cc(C#CC3CC3)ccc2S1(=O)=O	22	i	i	i
Cc1noc(C)c1NC(=O)N(C)C[C@@H]1Oc2ccc(NC(=O)Cn3cnnn3)cc2C(=O)N([C@@H](C)CO)C[C@H]1C	i	i	i	i
O=CNc1cc(-c2ccsc2)cn2c(-c3ccccc3)cnc12	?	i	i	145.5
CC(C)Cc1ccc(C(C)C(N)=NCCc2ccccc2)cc1 (stereo not given)	33	i	i	i
Cc1noc(C)c1S(=O)(=O)N(C)C[C@H]1Oc2ccc(NS(=O)(=O)c3ccc(Cl)cc3)cc2CC(=O)N([C@@H](C)CO)C[C@H]1C	i	i	i	i
Cc1noc(C)c1S(=O)(=O)Nc1ccc2c(c1)C(=O)N([C@@H](C)CO)C[C@H](C)[C@H](CN(C)Cc1ccc3c(c1)OCO3)O2	31.8	75.8	i	i
CC(C)(C)c1ccc(Nc2n[nH]c3ccccc23)cc1	65.8	i	i	i
C[C@@H]1CN([C@@H](C)CO)C(=O)c2cc(C#Cc3cccnc3)cnc2O[C@H]1CN(C)Cc1ccccc1	i	i	i	i
O=C(c1ccccc1)N1[C@@H](CO)[C@@H](c2ccccc2)C12CN(Cc1nccs1)C2	25.3	nt	i	nt
C[C@@H]1CN([C@H](C)CO)C(=O)c2cc(NS(=O)(=O)c3ccc(F)cc3)ccc2O[C@@H](C)CCCCO[C@H]1CN(C)Cc1ccncc1	50.6	nt	i	i
CCC(=O)NC(=S)Nc1ccccc1OC	nt	133.1	nt	i
Cc1ccc(NC(=O)CN2C(=O)COc3ccc(C)cc32)nc1	nt	81	nt	i
CCC(=O)Nc1ccc2c(c1)OC[C@H](C)N(C(=O)c1ccccc1F)C[C@H](C)[C@@H](OC)CN(C)C2=O	22	i	i	i
C[C@H]1CN([C@@H](C)CO)C(=O)c2cccc(NC(=O)CCCCCC(=O)Nc3ccccc3N)c2O[C@@H]1CN(C)S(=O)(=O)c1ccc(F)cc1	i	nt	i	nt
C[C@@H]1CN([C@@H](C)CO)S(=O)(=O)c2ccc(C3=CCCC3)cc2O[C@@H]1CN(C)Cc1cccc(C(=O)O)c1	i	i	i	i
C[C@@H]1CN([C@H](C)CO)C(=O)c2cc(-c3ccc(C(=O)N(C)C)cc3)cnc2O[C@@H]1CN(C)C(=O)c1ccncc1	i	i	i	i
COc1ccccc1NC(=S)NC1CC2CCC1C2 (stereo not given)	i	126.3	i	i
COc1ccc(S(=O)(=O)N(C)C[C@@H]2OCCCC[C@@H](C)Oc3ccc(NS(=O)(=O)c4ccc(F)cc4)cc3C(=O)N([C@H](C)CO)C[C@@H]2C)cc1	i	i	i	i
CN1c2ccc(-c3ccccc3F)cc2[C@@H]2[C@@H](CCN2C(=O)Nc2cc(F)ccc2F)[C@@H]1CO	42	i	i	i
O=[N+]([O-])c1cc(/C=N/O)ccc1Sc1ccccc1	nt	171	nt	i
CC1CCN(C(=O)COC(=O)CNC(=O)c2ccccc2F)CC1	69	i	i	i
O=C(c1cccc(F)c1)N1C[C@@H]2[C@H](c3ccccc31)[C@H](CO)N2C(=O)C1CC1	31.6	i	i	i
C[C@@H]1CN([C@H](C)CO)C(=O)Cc2cc(NC(=O)Nc3ccc(C(F)(F)F)cc3)ccc2O[C@H]1CN(C)Cc1ccc(C(=O)O)cc1	24	i	i	i
COc1ccc2ccccc2c1CNCc1ccc(C)cc1	i	i	i	i
O=C1C[C@@H]2c3c(cccc3CN1Cc1ccc(Br)cc1)C[C@@H](O)[C@H]2O	i	100	i	i
SMILES	DENV2 CPE rescue	C2C12 statin	XiGFP reactiv	Cneo AK release
Cc1ccc(S(=O)(=O)Nc2cccc3c2O[C@@H](CN(C)C(=O)NC(C)C)[C@@H](C)CN([C@H](C)CO)C3=O)cc1	43.3	i	i	i
CN(C)CC#Cc1ccc([C@H]2[C@H](CO)N3CCCCN(C(=O)Nc4cc(F)ccc4F)C[C@@H]23)cc1	32	nt	i	i
O=C(Nc1ccc(F)cc1)N[C@H]1CC[C@@H](CCNS(=O)(=O)c2ccccc2F)O[C@H]1CO	i	i	i	i
COc1ccc2c3c([nH]c2c1)[C@H](CO)N(C(=O)CN(C)C)CC31CCN(Cc2ccccc2)CC1	i	nt	i	nt
COCC(=O)N1[C@H](CO)[C@H]2c3ccccc3N(C(=O)c3cccc(OC)c3)C[C@H]21	54.9	i	i	i
CC(=O)N1[C@@H](CO)[C@@H](c2ccccc2)C12CN(Cc1nccs1)C2	i	nt	i	nt
CN1c2ccc(-c3ccc(F)cc3)cc2[C@@H]2[C@@H](CCN2C(=O)Nc2cc(F)ccc2F)[C@@H]1CO	i	i	i	i
C[C@@H]1CN([C@H](C)CO)C(=O)c2cc(C#CC3(O)CCCC3)cnc2O[C@H]1CN(C)C	i	i	i	i
CCCCc1cn(C[C@H](Cc2ccccc2)NC(=O)N[C@H](CO)CCc2oc(C(C)=O)c(C(=O)OC)c2C(=O)OC)nn1	22.0	nt	nt	i
Cc1ccccc1S(=O)(=O)N1CC[C@@H]2[C@H](CO)Nc3ccc(-c4ccc(C#N)cc4)cc3[C@@H]21	25	i	i	i
COc1ccc(S(=O)(=O)N2CCC(C(=O)NCCC(=O)NCc3ccncc3)CC2)cc1	i	i	i	i
C[C@H]1CCCCO[C@H](CN(C)S(=O)(=O)c2cn(C)cn2)[C@@H](C)CN([C@@H](C)CO)C(=O)c2cc(NS(=O)(=O)c3cccs3)ccc2O1	i	i	i	i
Cc1ccc(S(=O)(=O)N(CC(=O)N/N=C\c2cccs2)c2cccc3cccnc23)cc1	i	nt	i	nt
CCCNC(=O)N1CC2(CCN(Cc3ccccn3)CC2)c2c(n(C)c3cc(OC)ccc23)[C@@H]1CO	i	nt	i	nt
CC(C)N1CCc2c(sc(NC(=O)c3ccc4ccccc4c3)c2C(N)=O)C1	i	i	99.2	i
COCC1=C([C@H](O)c2ccccc2)[C@H](CO)n2c(=O)n(-c3ccccc3)c(=O)n2C1	i	nt	nt	i
Cc1noc(C)c1NC(=O)Nc1ccc2c(c1)CC(=O)N([C@@H](C)CO)C[C@@H](C)[C@H](CN(C)Cc1ccncc1)O2	i	i	i	i
C[C@H]1CN([C@@H](C)CO)C(=O)Cc2cc(NC(=O)CCCCCC(=O)Nc3ccccc3N)ccc2O[C@H]1CN(C)Cc1ccc(Cl)c(Cl)c1	i	105	i	i
O=C(CNS(=O)(=O)c1ccc(Br)s1)N1CCN(c2ncccn2)CC1	nt	150	nt	i
O=S(=O)(NCc1ccc(F)cc1)c1ccccc1Br	31	i	i	i
O=S(=O)(c1cccc(F)c1)N1CCN(C(=S)NCC2CCCO2)CC1 (stereo not given)	i	i	i	i
c1ccc(Nc2c(-c3ccco3)nc3ccccn23)cc1	nt	nt	i	i
COc1ccc(CN(C)C[C@@H]2OCCCC[C@H](C)Oc3ccc(NC(=O)Cc4ccccc4)cc3C(=O)N([C@@H](C)CO)C[C@H]2C)cc1	27	nt	i	i
C[C@@H]1CN([C@@H](C)CO)C(=O)c2c(c3ccccc3n2C)-c2ccccc2CO[C@@H]1CN(C)S(=O)(=O)c1ccc(Cl)cc1	i	i	i	100
